Consider 43 compounds from PubChem BioAssay AID588798 (Johns Hopkins Ion Channel Center, 2011).

Active and inactive are the calls of the source.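 Rule for the calls: active = peak inhibition of the KCNQ2 potassium channel above 30% at some tested dose, plus a fitted dose response curve; inactive = no inhibition at any dose, or no curve.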

Chain of Potassium voltage-gated channel subfamily KQT member 2 (Rattus norvegicus) (O88943 whole entry, looked up): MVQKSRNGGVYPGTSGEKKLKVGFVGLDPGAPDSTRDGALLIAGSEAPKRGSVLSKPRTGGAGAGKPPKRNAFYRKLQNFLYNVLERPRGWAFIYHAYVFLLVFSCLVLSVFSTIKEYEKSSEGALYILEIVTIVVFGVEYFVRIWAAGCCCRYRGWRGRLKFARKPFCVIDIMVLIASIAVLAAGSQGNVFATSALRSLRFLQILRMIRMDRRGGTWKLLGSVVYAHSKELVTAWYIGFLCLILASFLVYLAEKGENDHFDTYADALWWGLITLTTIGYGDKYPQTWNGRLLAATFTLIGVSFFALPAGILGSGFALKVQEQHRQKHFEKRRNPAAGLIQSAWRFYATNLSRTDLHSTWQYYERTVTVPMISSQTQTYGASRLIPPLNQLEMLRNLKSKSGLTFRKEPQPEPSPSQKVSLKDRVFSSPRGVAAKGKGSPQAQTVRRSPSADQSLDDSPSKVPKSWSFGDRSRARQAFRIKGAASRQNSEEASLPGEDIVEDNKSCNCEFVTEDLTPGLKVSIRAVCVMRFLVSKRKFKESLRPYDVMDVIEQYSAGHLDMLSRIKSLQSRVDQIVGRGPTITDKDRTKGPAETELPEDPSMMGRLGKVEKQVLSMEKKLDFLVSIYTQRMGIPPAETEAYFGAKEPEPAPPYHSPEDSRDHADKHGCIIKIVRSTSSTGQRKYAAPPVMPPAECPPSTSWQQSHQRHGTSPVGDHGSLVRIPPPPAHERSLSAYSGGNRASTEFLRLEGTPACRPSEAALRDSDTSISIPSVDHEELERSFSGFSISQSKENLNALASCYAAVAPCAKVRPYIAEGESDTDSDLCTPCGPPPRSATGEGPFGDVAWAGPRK

The target of one experiment is Potassium voltage-gated channel subfamily KQT member 2 (Rattus norvegicus) (UniProt O88943). As to the kind of experiment: rat KCNQ2 channel inhibition, SAR follow-up, selectivity assay for KCNK9 inhibitor project, cell-based, FluxOR thallium flux, CRC set 3 (AID 588798). The following applies: KCNQ2-expressing cells, FluxOR thallium flux fluorescence. In a few lines:
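test system = CHO cells expressing rat KCNQ2 potassium channel | compound dosing = concentration-response series | incubation = dye loading 90 min, compound pre-incubation 20 min, both room temperature | technique = FluxOR thallium-sensitive dye, kinetic fluorescence reading | read-out = normalised fluorescence change ratio and IC50 | repeats = duplicate or more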
What is called IC50 is the concentration at which inhibition is half-maximal. Turning to `CC(C1CC2CCC1C2)n1c(SCc2ccccc2)nnc1-c1ccco1` (stereo not drawn), the 50% inhibitory concentration (IC50) was 18 µM.

The experiment is the same for the next values; noted with them: KCNQ2-expressing cells, FluxOR thallium flux fluorescence; at 30 µM (top of the series).
As for `COc1cccc(-c2nnc(S(C)(=O)=O)n2C(C)C2CC3CCC2C3)c1` (stereo not drawn), the “thallium flux ratio, lower = inhibition” value was “inactive”. Still for that read-out and setting: the result for `CC(C1CC2CCC1C2)n1c(SCC(=O)c2ccccc2)nnc1-c1ccco1` (stereo not drawn) reads “inactive”. With `CC(C1CC2CCC1C2)n1c(SCC(=O)c2ccc(Cl)c(Cl)c2)nnc1-c1ccco1` (stereo not drawn), the “thallium flux ratio, lower = inhibition” value was “inactive”.

In the case of `COc1cccc(-c2n[nH]c(=S)n2C(C)C2CC3CCC2C3)c1OC` (stereo not drawn), the “thallium flux ratio, lower = inhibition” value is “inactive”. The same measure, in the same setting: the result for `CC(C1CC2CCC1C2)n1c(-c2ccco2)n[nH]c1=O` (stereo not drawn) reads “inactive”; that for `CC(C1CC2CCC1C2)n1c(SCC(=O)c2ccc3c(c2)OCO3)nnc1-c1ccco1` (stereo not drawn), “inactive”. For `COc1ccc(CCSc2nnc(-c3ccco3)n2C(C)C2CC3CCC2C3)cc1OC` (stereo not drawn), the “thallium flux ratio, lower = inhibition” value was “inactive”. For `CC(C1CC2CCC1C2)N(C)C(=O)c1ccco1` (stereo not drawn), the “thallium flux ratio, lower = inhibition” value is “inactive”. In the case of `CC(C1CCCCC1)n1c(-c2ccco2)n[nH]c1=S` (stereo not drawn), the “thallium flux ratio, lower = inhibition” value is “inactive”. With `CC(C1CC2CCC1C2)n1c(-c2ccco2)n[nH]c1=S` (stereo not drawn), the “thallium flux ratio, lower = inhibition” value was “inactive”. Regarding `COc1cccc(Cc2n[nH]c(=S)n2C(C)C2CC3CCC2C3)c1` (stereo not drawn), the “thallium flux ratio, lower = inhibition” value is “inactive”. Still for that read-out and setting: then `CC(C1CC2CCC1C2)n1c(-c2cccs2)n[nH]c1=S` (stereo not drawn), with “inactive”; and `CC(C1CC2CCC1C2)n1c(-c2ccco2)nnc1C(F)(F)F` (stereo not drawn), with “inactive”; and `CC(c1cccc2ccccc12)n1c(-c2ccco2)n[nH]c1=S` (stereo not drawn), with “inactive”. The same measure, in the same setting: then `COc1ccccc1C(=O)Nc1cccc(NC(=O)c2cccc3ccccc23)c1`, with “inactive”; and `CC(C1CC2CCC1C2)n1c(-c2ccccn2)n[nH]c1=S` (stereo not drawn), with “inactive”; and `CC(C1CC2CCC1C2)n1c(-c2ccncc2)n[nH]c1=S` (stereo not drawn), with “inactive”. For the compound `C[C@H](C1CCCCC1)n1c(-c2ccco2)n[nH]c1=S`, the “thallium flux ratio, lower = inhibition” value is “inactive”.

On to `CC(C1CC2CCC1C2)n1c(-c2cccnc2)n[nH]c1=S` (stereo not drawn), for which the “thallium flux ratio, lower = inhibition” value is “inactive”. On the same count and under the same terms, then `CC(CCC1CCCC1)n1c(-c2ccco2)n[nH]c1=S` (stereo not drawn), with “inactive”; and `CC(C1CC2CCC1C2)n1c(-c2cccc(N(C)C)c2)n[nH]c1=S` (stereo not drawn), with “inactive”. For `CC(C1CC2CCC1C2)n1c(-c2ccccc2F)n[nH]c1=S` (stereo not drawn), the “thallium flux ratio, lower = inhibition” value was “inactive”. With `CC(C1CC2CCC1C2)n1c(-c2cccc(F)c2)n[nH]c1=S` (stereo not drawn), the “thallium flux ratio, lower = inhibition” value is “inactive”.

`CC(NC(=O)c1ccco1)C1CC2CCC1C2` (stereo not drawn): the “thallium flux ratio, lower = inhibition” value was “inactive”. Regarding `COc1ccc(C(=O)CSc2nnc(-c3ccco3)n2C(C)C2CC3CCC2C3)cc1` (stereo not drawn), the “thallium flux ratio, lower = inhibition” value was “inactive”. In the case of `CC(C1CC2CCC1C2)n1c(-c2cccn2C)n[nH]c1=S` (stereo not drawn), the “thallium flux ratio, lower = inhibition” value was “inactive”.

Regarding `CC(CC1CC2CCC1C2)n1c(-c2ccco2)n[nH]c1=S` (stereo not drawn), the “thallium flux ratio, lower = inhibition” value was “inactive”. The same measure, in the same setting: the result for `COc1ccc(C(=O)CSc2nnc(-c3ccco3)n2C(C)C2CC3CCC2C3)cc1OC` (stereo not drawn) reads “inactive”. Same read-out and setting: the result for `CC(C1CC2CCC1C2)n1c(SCC#N)nnc1-c1cccs1` (stereo not drawn) reads “inactive”; that for `C[C@@H](C1CCCCC1)n1c(-c2ccco2)n[nH]c1=S`, “inactive”. For the compound `S=c1[nH]nc(-c2ccco2)n1CC1CC2CCC1C2` (stereo not drawn), the “thallium flux ratio, lower = inhibition” value was “inactive”.

For the compound `CC(C1CC2CCC1C2)n1c(SC(F)F)nnc1-c1ccco1` (stereo not drawn), the “thallium flux ratio, lower = inhibition” value was “inactive”. Still for that read-out and setting: the result for `CC(C1CC2CCC1C2)n1c(-c2ccc(N(C)C)cc2)n[nH]c1=S` (stereo not drawn) reads “inactive”; that for `CC(C1CC2CCC1C2)n1cnnc1-c1ccco1` (stereo not drawn), “inactive”. For `CC(C)Oc1ccccc1C(=O)Nc1cccc(NC(=O)c2ccccc2OC(F)(F)F)c1`, the “thallium flux ratio, lower = inhibition” value is “inactive”. Take `COc1cccc(C(=O)CSc2nnc(-c3ccco3)n2C(C)C2CC3CCC2C3)c1` (stereo not drawn): the “thallium flux ratio, lower = inhibition” value is “inactive”.

As to `CC(C)c1ccccc1C(=O)Nc1cccc(NC(=O)c2ccccc2OC(F)(F)F)c1`, the “thallium flux ratio, lower = inhibition” value is “inactive”. For the compound `S=c1[nH]nc(-c2ccco2)n1C1CC2CCC1C2` (stereo not drawn), the “thallium flux ratio, lower = inhibition” value is “inactive”. Regarding `CC(C1C2CCC1CC2)n1c(-c2ccco2)n[nH]c1=S` (stereo not drawn), the “thallium flux ratio, lower = inhibition” value is “inactive”.

For `CSc1nnc(-c2ccco2)n1C(C)C1CC2CCC1C2` (stereo not drawn), the “thallium flux ratio, lower = inhibition” value was “inactive”. Same read-out and setting: the result for `COc1cc(OC)cc(-c2n[nH]c(=S)n2C(C)C2CC3CCC2C3)c1` (stereo not drawn) reads “inactive”; that for `COc1ccccc1C(=O)Nc1cc(NC(=O)c2ccccc2C(C)C)ccc1F`, “inactive”.
